Eight molecules from ChEMBL document CHEMBL2040835, “Disubstituted Bis-THF Moieties as New P2 Ligands in Nonpeptidal HIV-1 Protease Inhibitors” (ACS Med Chem Lett, 2011) can be followed below.

Molecules are shown by their SMILES. A value given as a limit tells only on which side of the number the result lay.

The test system of data set [1] is Human immunodeficiency virus 1. Put plainly: Antiviral activity against Human immunodeficiency virus 1 3B expressing wild-type protease infected in human MT4 cells. Format: functional, organism-based. In outline:
(§1)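 Cell-based antiviral assay in MT4 cells infected with wild-type HIV-1 IIIB, read as EC50. Run in quadruplicate. It was also repeated in the presence of 50% human serum as an indicator of plasma protein binding.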

For data set [2], the system named is Human immunodeficiency virus 1. Put plainly: Antiviral activity against Human immunodeficiency virus 1 isolate M1 expressing protease L10I, M46I, I64V, I84V, L90M, I93L mutant infected in human MT4 cells. Format: functional, organism-based. As to conditions: Human immunodeficiency virus 1, isolate M1, MT4. In outline: (§2)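 Cell-based antiviral assay in MT4 cells infected with a multi-PI-resistant HIV-1 mutant carrying clinically observed primary protease mutations. EC50 determined, with all assays run in quadruplicate.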

Data set [3] relates to Human immunodeficiency virus 1. Put plainly: Antiviral activity against Human immunodeficiency virus 1 isolate M2 expressing protease L10I, I13V, M46I, I50V, L63P, L76V mutant infected in human MT4 cells. As to conditions: Human immunodeficiency virus 1, isolate M2, MT4. Format: functional, organism-based. In outline: as §2
The subject of data set [4] is Human immunodeficiency virus 1. Put plainly: Antiviral activity against Human immunodeficiency virus 1 isolate M3 expressing protease L10I, K20R, M36I, G48V, I62V, A71V, V82A, I93L mutant infected in human MT4 cells. Format: functional, organism-based. The note with it: Human immunodeficiency virus 1, isolate M3, MT4.
Data set [5] in a line: Cytotoxicity against human MT4 cells. Format: cell-based.
Data set [6] concerns Human immunodeficiency virus 1. Put plainly: Antiviral activity against Human immunodeficiency virus 1 3B expressing wild-type protease infected in human MT4 cells in presence of 50% human serum. Format: functional, organism-based. Put shortly:
as §1

The subject of data set [7] is Human immunodeficiency virus 1. As to the kind of experiment: Selectivity index, ratio of EC50 for Human immunodeficiency virus 1 isolate M1 expressing protease L10I, M46I, I64V, I84V, L90M, I93L mutant to EC50 for Human immunodeficiency virus 1 3B expressing wild-type protease. Format: functional. In outline: (§3)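 Fold change is the EC50 against the multi-PI-resistant mutant divided by the EC50 against wild-type HIV-1 IIIB. Both EC50s come from cell-based assays in MT4 cells run in quadruplicate.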

In data set [8] the test system is Human immunodeficiency virus 1. Put plainly: Selectivity index, ratio of EC50 for Human immunodeficiency virus 1 isolate M2 expressing protease L10I, I13V, M46I, I50V, L63P, L76V mutant to EC50 for Human immunodeficiency virus 1 3B expressing wild-type protease. Format: functional. Put shortly:
as §3

The test system of data set [9] is Human immunodeficiency virus 1. As to the kind of experiment: Selectivity index, ratio of EC50 for Human immunodeficiency virus 1 isolate M3 expressing protease L10I, K20R, M36I, G48V, I62V, A71V, V82A, I93L mutant to EC50 for Human immunodeficiency virus 1 3B expressing wild-type protease. Format: functional. In outline:
as §3

Data set [10] in a line: Selectivity index, ratio of CC50 for human MT4 cells to EC50 for Human immunodeficiency virus 1 3B. Format: toxicity, cell-based. Put shortly:
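Selectivity index is calculated as CC50 divided by EC50 against HIV-1 IIIB in the cell-based assay.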

In general, EC50 refers to the concentration that produces a half-maximal response. What is called CC50 is the concentration at which the toxic effect on the cells reaches its halfway point. Higher therefore signals lower toxicity to the cells. Consider `CC(C)CN(C[C@@H](O)[C@H](Cc1ccccc1)NC(=O)O[C@H]1CO[C@H]2OCC[C@H]21)S(=O)(=O)c1ccc(N)cc1`, for which the EC50 in [1] stood at 6.6 nM; in [2], 11.3 nM; in data set [3], 51 nM; in data set [4], 2.3 nM; in [6], 17.2 nM. In [5], this molecule returned a cytotoxic concentration (CC50) of over 9800 nM.

Regarding `CNc1nc2ccc(S(=O)(=O)N(CC(C)C)C[C@@H](O)[C@H](Cc3ccccc3)NC(=O)O[C@H]3CO[C@H]4OCC[C@H]43)cc2o1`, the EC50 in [1] stood at 2.3 nM; in data set [2], 2.7 nM; in data set [3], 3.2 nM; in data set [4] it was 0.9 nM; in data set [6] it was 8.3 nM. In addition, the “Ratio EC50” value is 1.2 in [7], 1.4 in data set [8] and 0.4 in data set [9]. In addition, in data set [5], the 50% cytotoxic concentration (CC50) was over 9800 nM. In addition, the selectivity ratio in [10] is over 2000.

On to `CC(C)CN(C[C@@H](O)[C@H](Cc1ccccc1)NC(=O)O[C@H]1CO[C@H]2OC[C@H](Oc3ccccc3)[C@H]21)S(=O)(=O)c1ccc(N)cc1`, for which the EC50 came out at 8.9 nM in [1]; 32.5 nM in data set [2]; 249 nM in [3]; 6.5 nM in data set [4]; 47.2 nM in data set [6]. The “Ratio EC50” value was determined as 3.7 in data set [7], 28 in data set [8] and 0.7 in data set [9]. The CC50 in [5] was over 9800 nM. The selectivity ratio in data set [10] was over 2000.

Turning to `CNc1nc2ccc(S(=O)(=O)N(CC(C)C)C[C@@H](O)[C@H](Cc3ccccc3)NC(=O)O[C@H]3CO[C@H]4OC[C@H](O)[C@H]43)cc2o1`, the EC50 in [1] is 138 nM; in data set [2], 125 nM; in [3], 108 nM; in [4] it was 104 nM; in data set [6], 446 nM. For the same molecule, the figures for the “Ratio EC50” value in [7], in data set [8] and in [9] were 0.9, 0.8 and 0.8, respectively.

Take `CNc1nc2ccc(S(=O)(=O)N(CC(C)C)C[C@@H](O)[C@H](Cc3ccccc3)NC(=O)O[C@H]3CO[C@H]4OC[C@H](OCc5ccccc5)[C@H]43)cc2o1`: the EC50 is 0.8 nM in data set [1]; 1.7 nM in data set [2]; 3.4 nM in data set [3]; 1 nM in data set [4]; 3.7 nM in data set [6]. Further, the entries for the “Ratio EC50” value in data set [7], in [8] and in [9] were 2.2, 4.5 and 1.3, respectively. The molecule further yielded a CC50 in [5] of over 9800 nM. Also, the selectivity ratio in data set [10] was over 2000.

For `CNc1nc2ccc(S(=O)(=O)N(CC(C)C)C[C@@H](O)[C@H](Cc3ccccc3)NC(=O)O[C@H]3CO[C@H]4OC[C@H](OCc5ccccc5F)[C@H]43)cc2o1`, the EC50 in data set [1] came to 0.7 nM; in [2] it was 1.3 nM; in data set [3], 2.1 nM; in data set [4] it was 0.9 nM; in data set [6] it was 4 nM. The “Ratio EC50” value in data set [7] worked out at 2; in data set [8], 3.1; in data set [9], 1.3. The molecule further gave a CC50 in data set [5] of over 9800 nM. Further, the selectivity ratio in [10] is over 2000.

For the molecule `CNc1nc2ccc(S(=O)(=O)N(CC(C)C)C[C@@H](O)[C@H](Cc3ccccc3)NC(=O)O[C@H]3CO[C@H]4OC[C@H](OCc5cccc(F)c5)[C@H]43)cc2o1`, the EC50 in data set [1] amounted to 0.6 nM; in data set [2] it was 0.8 nM; in [3] it was 1.7 nM; in [4], 0.8 nM; in data set [6] it was 3.7 nM. Moreover, the “Ratio EC50” value in data set [7] is given as 1.2; in data set [8], 2.7; in data set [9] it was 1.3. In [5], the CC50 is over 9800 nM. The selectivity ratio in data set [10] is over 2000.

For `Cc1cccc(C)c1OCC(=O)N[C@@H](Cc1ccccc1)[C@@H](O)C[C@H](Cc1ccccc1)NC(=O)[C@H](C(C)C)N1CCCNC1=O` [LOPINAVIR], the EC50 in data set [1] is 13.9 nM; in [2], 115 nM; in data set [3], 307 nM; in [6], 63.2 nM. In addition, the CC50 in data set [5] was over 9800 nM.
